Results on six molecules are retold here after article PMC6335621 (Chemical Science, 2018).

Some results are limits rather than exact numbers.

In general, IC50 refers to the concentration that inhibits the measured activity by half.

A short description of data set [1]: Stability in the solid state and in CDCl3 solution. The format is physicochemical.
For a further data set, the system named is HCC827. The experiment in a line: In vitro cytotoxicity. In kind it is cell-based, human. To be noted: read-out: IC50 HCC827; MTT assay, 72 h incubation. Put shortly:
(§1)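 Cell lines: HeLa (cervical epithelial carcinoma), HepG2 (hepatocellular carcinoma), MCF-7 (breast carcinoma), HCT-116 (colorectal carcinoma), and HCC827 and NCI-H460 (non-small cell lung carcinoma).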
A general note: Tetrazolium dyes change colour on reduction, which living cells bring about.

For data set [2], the system named is NCI-H460. The experiment in a line: Light-induced cytotoxicity assay. In kind it is cell-based, human. To be noted: for PI = IC50(dark)/IC50(light): NCI-H460, phototoxicity index. The method, boiled down:
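NCI-H460 cells were incubated with test compound, then exposed to visible light at 2.8 mW cm–2 for 1 h. […] Phototoxicity index = IC50(dark)/IC50(light).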

In data set [3] the test system is NCI-H460. The experiment in a line: In vitro cytotoxicity in the dark. To be noted: read-out: IC50 NCI-H460 (dark). The format is cell-based, human. The method, boiled down: as §1
For the next data set, the system named is HepG2. The experiment in a line: In vitro cytotoxicity. The format is cell-based, human. Conditions: read-out: IC50 HepG2; MTT assay, 72 h incubation. The method, boiled down: as §1
Another data set relates to HCT116. The data set can be described thus: In vitro cytotoxicity. In kind it is cell-based, human. Conditions: read-out: IC50 HCT116; MTT assay, 72 h incubation. The method, boiled down: as §1
For data set [4] the following is noted: in CHCl3; cited from earlier work.

On to [Ir^III(F20tpp)(BIMe)Cl] [1d], for which the “Stable in the solid state and in CDCl3 solution for” value (shortened to “Stable”) in data set [1] was 1 week.

`N.N.[Cl][Pt][Cl]` [Cisplatin]: the IC50 worked out at 9.61 ± 0.81 µM with HCC827; 4.61 ± 0.31 µM in the data set on NCI-H460 [2] (read-out: IC50 NCI-H460 (light), visible light irradiation 2.8 mW cm^–2 for 1 h); 3.96 ± 0.48 µM in the data set on NCI-H460 [3]; 6.18 ± 0.82 µM in the data set on HepG2; 6.94 ± 0.54 µM in the data set with HCT116. Also, the results for the “PI = IC50(dark)/IC50(light)” value in the data set on NCI-H460 [2] and in the data set with NCI-H460 [2] (listed as cisplatin) were 0.86 and less than 1, respectively.

Consider [Ir^III(tmp)(BIMe)Cl] [1b], for which the “Stable” value in data set [1] amounted to 1 week.

Regarding `C1=Cc2nc1c(-c1ccccc1)c1ccc([nH]1)c(-c1ccccc1)c1nc(c(-c3ccccc3)c3ccc([nH]3)c2-c2ccccc2)C=C1` [H2tpp], the “Φso (quantum yield of singlet oxygen production)” value in data set [4] was 0.55.

Consider [Ir^III(F20tpp)(IMe)Cl] [1c], for which the Decomposes within in data set [1] (under ambient conditions) is not above 1 days.

Take [Ir^III(tmp)(IMe)Cl] [1a]: the “Stable” value in data set [1] is recorded as 1 week.
